Measurements: ChEMBL document CHEMBL1151981, “Bioactive pyridine-N-oxide disulfides from Allium stipitatum” (J Nat Prod, 2009)
Values after ≈ are worked out from the molar mass of the structure shown. Active and inactive are the calls of the source. The calls are words filed in the database; no cut-off is given here.

Experiments:
[1] = tested on: Mycobacterium tuberculosis; experiment: Antibacterial activity against Mycobacterium bovis BCG after 14 days by spot-culture growth inhibition assay; assay type: functional; settings: variant bovis BCG, 336 h
How it was run: (§1)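 Mid-exponential cultures (BCG rotated in 7H9/ADC/Tween 80; H37Rv standing in 7H9/OADC/Tween 80) diluted to 10³ cells/mL. 5 µL spotted onto 7H10 agar with 10% OADC containing compound at 0.01, 0.1, 0.5, 1 and 5 µg/mL. Incubated at 37 °C for 14 days. MIC taken as lowest concentration with no growth; no-compound well as growth control.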

[2] = tested on: Mycobacterium tuberculosis; experiment: Antibacterial activity against Mycobacterium bovis BCG at 0.01 to 5 ug/ml after 14 days by spot-culture growth inhibition assay; assay type: functional, organism-based; settings: variant bovis BCG; how it was run: as §1

| Structure (SMILES) | MIC [1] [µg/mL] | Activity [2] |
| --- | --- | --- |
| CSCSSc1cccc[n+]1[O-] | 0.1 (≈ 0.456 µM) | Active |
| CSSc1cccc[n+]1[O-] | 0.1 (≈ 0.577 µM) | Active |
